From PubChem
Compounds with a hit are over-represented: about 2.3% of the library has one in this group of screens.
PPC-1+TRAIL kill – PPC-1 cancer cell killing with TRAIL present; AID 1443; cell killing (% activity), % at 4 µM or 5 µM; actives 0.41% (n = 220,000); PPC-1 cells + TRAIL, ATPLite viability luminescence;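 active = cell killing above 50% in the first pass at 4 µM, then a duplicate retest at 5 µM averaging 50% or more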;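 note: plate controls were cells with TRAIL plus DMSO for no effect and medium-only wells lacking cells for full effect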
STAT1 inh – inhibitors of IFN-gamma induced STAT1 signaling; NIH 3T3 STAT1-luciferase reporter, luminescence; actives 0.35% (n = 200,000); inhibition, % at 5.5 µM; AID 920;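 active = inhibition above a set limit, the mean inhibition across all tested compounds plus 3 SD, cut at about 34% in these data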;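 note: 0% = IFN-gamma with DMSO and 100% = IFN-gamma with 300 µM nifuroxazide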
STAT3 inh – inhibitors of IL-6 induced STAT3 signaling | U3A cells, IL-6 STAT3-luciferase reporter, luminescence; host cell line lacks STAT1 | inhibition, % at 5.5 µM | actives 0.89% (n = 190,000) | AID 862;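 active = inhibition above the mean inhibition across all screened compounds plus 3 SD, cut at about 44% in these data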;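 note: 0% = DMSO only wells and 100% = 100 µM nifuroxazide control wells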
TRAIL sens C8 – caspase-8 TRAIL sensitization; NB7+C8 cells + TRAIL, ATPlite viability luminescence; inhibition (viability loss, TRAIL sensitization), % at 10 µM; actives 1% (n = 360,000); AID 624354;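 active = compounds causing at least 50% loss of cell viability in the single-dose screen, relative to plate controls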
STAT3 act – increases IL-6 driven STAT3 reporter signal; U3A cells, IL-6 STAT3-luciferase reporter, luminescence; 100% = signal with IL-6 EC80 alone; activation (% of control), % at 5.6 µM; actives 0.91% (n = 190,000);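 active = activation above the screen-wide mean of compound activation plus 3 SD, cut at about 130% in these data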;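 note: 0% = background luminescence of wells with medium and substrate only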
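Material: STAT1-lacking human U3A cells, STAT3 luciferase reporter | Benchmarks: IL-6-only wells as 100% reference | Probe or stimulus: IL-6 (33 ng/mL) | Timing: Compound 1 h, then IL-6 6 h at 37 °C | Detection: Luminescence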
HSP90 inh – inhibitors of HSP90 luciferase refolding in rabbit reticulocyte lysate | luciferase refolding luminescence, 3 h | inhibition, % at 5.6 µM | actives 0.91% (n = 290,000) | AID 1789;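 active = inhibition above the screen-wide mean plus 3 SD, computed separately per campaign, cut at about 16% in these data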;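 note: 0% = DMSO wells and 100% = 60 µM geldanamycin wells; inhibitors lower the luminescence because luciferase stays unfolded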
HSP90 confirm – confirmation of HSP90 inhibitors; shares compounds with HSP90 inh; rabbit reticulocyte lysate, luciferase refolding luminescence, 3 h; inhibition, % at 5.9 µM; actives 64% (n = 2,300); AID 1846; in the data active = inhibition above about 18%;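 note: 0% = vehicle wells and 100% = reference inhibitor wells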
FLuc counter – blocks native firefly luciferase in HSP90 counter-screen; shares compounds with HSP90 inh; purified native firefly luciferase, luminescence; inhibition, % at 5.9 µM; actives 48% (n = 2,300); AID 1847;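 active = inhibition above the mean inhibition of all tested sample wells plus 3 SD, cut at about 10% in these data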;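 note: 0% = DMSO with luciferase and 100% = wells lacking luciferase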
Target sequence (P08659 whole entry, looked up): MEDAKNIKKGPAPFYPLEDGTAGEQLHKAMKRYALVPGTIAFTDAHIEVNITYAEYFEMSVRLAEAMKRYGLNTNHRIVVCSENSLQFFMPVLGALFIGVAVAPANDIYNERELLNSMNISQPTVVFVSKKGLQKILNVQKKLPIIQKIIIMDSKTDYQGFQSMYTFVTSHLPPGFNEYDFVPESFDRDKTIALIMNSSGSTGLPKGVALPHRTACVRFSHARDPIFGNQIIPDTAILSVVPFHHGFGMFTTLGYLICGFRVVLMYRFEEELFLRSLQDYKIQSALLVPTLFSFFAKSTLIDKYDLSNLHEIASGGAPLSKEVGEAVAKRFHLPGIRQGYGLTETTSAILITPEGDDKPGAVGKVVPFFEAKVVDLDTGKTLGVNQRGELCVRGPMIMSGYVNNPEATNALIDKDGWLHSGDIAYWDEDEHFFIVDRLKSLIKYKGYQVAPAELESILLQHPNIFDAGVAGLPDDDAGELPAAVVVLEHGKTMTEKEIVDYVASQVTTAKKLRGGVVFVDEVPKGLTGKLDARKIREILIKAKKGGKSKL
Starred values were filed as active, the others as inactive; . = not tested or not shown.

SMILES	PPC-1+TRAIL kill	STAT1 inh	STAT3 inh	TRAIL sens C8	STAT3 act	HSP90 inh	HSP90 confirm	FLuc counter
O=C(Nc1cccc(Cl)c1)Nc1cccc(C(=O)O)c1	14	.	.	23	.	51*	69*	63*
O=C(O)C(=O)/C(=C\c1ccc(Cl)cc1)c1ccc2ccccc2n1	26	-34	-45	7	147*	22*	-4	-5
C/C(=N\Nc1ccc(C(=O)O)cc1)c1ccc(-n2ccnc2)cc1	9	-43	0	7	107	18*	15	-8
CCC(=O)Nc1ccc(Cl)c(-c2nc3ncccc3o2)c1	.	.	.	0	.	4	.	.
O=C1CC[C@H](OCc2ccccc2)CCN1[C@H](CSc1ccccc1)Cc1ccccc1	.	.	.	-10	.	27*	-5	-14
Cc1ccc(C(c2nnnn2CC2CCCO2)N2CCN(C)CC2)cc1 (centres undefined)	5	-6	11	10	101	-1	.	.
O=C(c1cccc(Cl)c1)N1CCC2(CC1)NCCc1[nH]cnc12	.	.	.	-11	.	-3	.	.
Cc1ccc(C(=O)Nc2cccc(C(=O)N3CCOCC3)c2)cc1	-17	-6	-3	3	105	-3	.	.
COCCN=c1scc(-c2ccco2)n1/N=C/c1ccc(O)c(O)c1O	20	23	-3	17	104	1	.	.
Fc1cccc(Cl)c1C1Nc2cccc3cccc(c23)N1	.	.	.	-7	.	19*	-2	-5
CN(C)c1ccc(C(=S)NCc2ccco2)cc1	26	-37	29	-3	79	57*	65*	38*
Cc1nc(NC(=O)c2ccccc2)sc1-c1csc(Nc2ccc(Cl)cc2)n1	15	-10	28	.	86	37*	26*	-19
COc1ccc(-n2c(C)cc(/C=N/Nc3nnc(C)n3N)c2C)cc1	5	-34	-12	8	114	75*	-5	-7
CC(C)(C)CN1CCN(Cc2nc(-c3ccc(F)cc3)cs2)CC1CCO (centres undefined)	.	.	.	33	.	-4	.	.
COc1ccc(C2=NN(c3ccc(C(=O)O)cc3)C(c3ccc(OC)c(OC)c3)C2)cc1 (centres undefined)	.	.	.	-23	.	19*	46*	38*
CCCC(=O)Nc1ccc2c(c1)Cc1ccccc1-2	.	.	.	3	.	-3	.	.
O=C(NC(=S)Nc1ccc(-c2ccc(CO)o2)cc1)c1cccs1	23	1	12	4	91	24*	5	-13
Cc1ccc(NC(=O)CCNC(=O)Cn2ccc3ccccc3c2=O)cc1F	.	.	.	5	.	44*	26*	23*
CC(=O)Oc1ccc(/C=C/c2nc3ccccc3c(=O)o2)cc1	.	.	.	76*	.	28*	32*	-13
COc1cc(/C=C2\C(=O)N(CCC#N)N=C2C)c(Br)cc1OC(C)C	12	0	-5	-4	107	18*	2	4
Nc1nnc(-c2ccc(F)cc2)s1	4	-4	17	13	92	1	.	.
COc1ccccc1C(=O)O/N=C(\N)c1ccccn1	34	.	.	26	.	28*	2	4
CN1CCN(c2ccc(NC(=O)N3CCc4ccccc43)cc2)CC1	.	.	.	61*	.	72*	71*	61*
COc1ccc(CCN(C)C(=O)c2oc3ccccc3c2C)cc1OC	.	.	.	8	.	.	.	.
CCCc1cc(C(=O)Nc2ccccc2SC)no1	12	0	12	-14	90	1	.	.
Cc1ccccc1-n1c(C)cc(/C=C(\C#N)C(=O)NCC2CCCO2)c1C (centres undefined)	55*	-56	-27	25	123	20*	37*	25*
Cc1nc2ccccc2c2oc(C(=O)Nc3ccc(C(C)C)cc3)cc12	16	-10	21	9	84	0	.	.
O=C1N(Cc2cccnc2)C[C@@H]2C[C@@H](c3cccc(C(F)(F)F)c3)N3CCC[C@@]123	-5	-5	-4	-3	109	-2	.	.
Cc1cccc(NC(=O)NCCN2CCCCC2)c1	.	.	.	-2	.	25*	-9	-12
O=C(O)CCN1C(=O)/C(=C\c2cccc(OCc3ccccc3)c2)SC1=S	.	.	.	-5	.	-2	.	.
